In ChEMBL document CHEMBL4699451, “Discovery of BIIB068: A Selective, Potent, Reversible Bruton's Tyrosine Kinase Inhibitor as an Orally Efficacious Agent for Autoimmune Diseases” (J Med Chem, 2020):
≈ marks a conversion by molar mass, not a printed value.

Legend:
[1] = In vivo inhibition of BTK-dependent B cell activation in TI-2 antigen/ NP-Ficoll-induced DBA1 mouse immunized model assessed as reduction in anti-NP IgM antibody titer administered orally twice daily for 10 days measured post last dose by ELISA; format: functional, organism-based; settings: DBA1, po, 240 h, dose mg/kg 1-50, time 10 day
[2] = Clearance in Sprague-Dawley rat at 1 mg/kg, iv relative to hepatic blood flow; format: ADME, organism-based; settings: in vivo
[3] = Oral bioavailability in rat at 5 mg/kg; format: ADME, organism-based; settings: in vivo
Procedure, shortened: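 Oral dosing in rats; vehicle 0.1% CMC/0.2% Tween-80.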

[4] = Half life in rat at 1 mg/kg, iv; format: ADME, organism-based; settings: in vivo
[5] = Clearance in rat at 1 mg/kg, iv relative to hepatic blood flow; format: ADME, organism-based; settings: in vivo
[6] = AUC in dog at 5 mg/kg, po; format: ADME, organism-based, Canis lupus familiaris; design: dose 5 mg/kg; settings: in vivo
[7] = Clearance in dog at 1 mg/kg, iv; format: ADME, organism-based, Canis lupus familiaris; settings: in vivo
[8] = Half life in dog at 1 mg/kg, iv; format: ADME, organism-based, Canis lupus familiaris; settings: in vivo
[9] = Oral bioavailability in cynomolgus monkey at 5 mg/kg; format: ADME, organism-based, Macaca fascicularis; settings: in vivo
[10] = Clearance in cynomolgus monkey at 1 mg/kg, iv; format: ADME, organism-based, Macaca fascicularis; settings: in vivo
[11] = Clearance in cynomolgus monkey at 1 mg/kg, iv relative to hepatic blood flow; format: ADME, organism-based, Macaca fascicularis; settings: in vivo
[12] = target: T1, Cytochrome P450 1A2 (Homo sapiens, UniProt P05177); experiment: Inhibition of CYP1A2 in human liver microsomes using phenacetin as substrate measured after 15 mins in presence of NADPH by LC-MS/MS analysis; format: ADME
T1 sequence (P05177 whole entry): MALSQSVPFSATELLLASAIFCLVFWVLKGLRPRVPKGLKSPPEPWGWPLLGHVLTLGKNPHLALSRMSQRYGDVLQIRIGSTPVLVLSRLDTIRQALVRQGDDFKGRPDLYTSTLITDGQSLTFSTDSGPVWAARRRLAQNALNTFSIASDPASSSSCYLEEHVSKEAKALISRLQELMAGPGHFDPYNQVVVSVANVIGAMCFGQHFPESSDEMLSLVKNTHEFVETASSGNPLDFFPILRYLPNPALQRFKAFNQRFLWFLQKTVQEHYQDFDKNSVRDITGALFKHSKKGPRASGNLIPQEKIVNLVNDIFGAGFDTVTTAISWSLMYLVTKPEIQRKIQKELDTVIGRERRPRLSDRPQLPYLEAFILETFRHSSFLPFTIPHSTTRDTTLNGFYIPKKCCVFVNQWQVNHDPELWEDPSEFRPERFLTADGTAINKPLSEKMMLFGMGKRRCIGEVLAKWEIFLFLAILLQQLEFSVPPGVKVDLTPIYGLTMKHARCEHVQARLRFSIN

[13] = target: Cytochrome P450 2D6 (Homo sapiens, UniProt P10635); experiment: Inhibition of CYP2D6 in human liver microsomes using dextromethorphan as substrate measured after 15 mins in presence of NADPH by LC-MS/MS analysis; format: ADME
Sequence of Cytochrome P450 2D6 (P10635 whole entry): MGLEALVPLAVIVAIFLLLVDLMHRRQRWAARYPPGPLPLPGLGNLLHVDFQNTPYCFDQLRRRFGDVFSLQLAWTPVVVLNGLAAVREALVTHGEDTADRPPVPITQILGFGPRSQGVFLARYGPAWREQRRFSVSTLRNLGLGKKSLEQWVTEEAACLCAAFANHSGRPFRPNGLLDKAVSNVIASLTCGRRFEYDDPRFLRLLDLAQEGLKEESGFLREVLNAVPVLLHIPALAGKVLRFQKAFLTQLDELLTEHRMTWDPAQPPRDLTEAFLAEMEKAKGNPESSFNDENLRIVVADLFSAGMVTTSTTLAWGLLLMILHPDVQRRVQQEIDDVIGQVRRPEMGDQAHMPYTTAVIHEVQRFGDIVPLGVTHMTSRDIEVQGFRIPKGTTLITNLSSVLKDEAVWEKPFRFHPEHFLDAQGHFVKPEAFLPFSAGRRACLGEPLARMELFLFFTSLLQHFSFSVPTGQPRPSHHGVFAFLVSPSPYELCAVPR

[14] = target: T2, Cytochrome P450 3A4 (Homo sapiens, UniProt P08684); experiment: Inhibition of CYP3A4 in human liver microsomes using midazolam as substrate measured after 15 mins in presence of NADPH by LC-MS/MS analysis; format: ADME
T2 sequence (P08684 whole entry): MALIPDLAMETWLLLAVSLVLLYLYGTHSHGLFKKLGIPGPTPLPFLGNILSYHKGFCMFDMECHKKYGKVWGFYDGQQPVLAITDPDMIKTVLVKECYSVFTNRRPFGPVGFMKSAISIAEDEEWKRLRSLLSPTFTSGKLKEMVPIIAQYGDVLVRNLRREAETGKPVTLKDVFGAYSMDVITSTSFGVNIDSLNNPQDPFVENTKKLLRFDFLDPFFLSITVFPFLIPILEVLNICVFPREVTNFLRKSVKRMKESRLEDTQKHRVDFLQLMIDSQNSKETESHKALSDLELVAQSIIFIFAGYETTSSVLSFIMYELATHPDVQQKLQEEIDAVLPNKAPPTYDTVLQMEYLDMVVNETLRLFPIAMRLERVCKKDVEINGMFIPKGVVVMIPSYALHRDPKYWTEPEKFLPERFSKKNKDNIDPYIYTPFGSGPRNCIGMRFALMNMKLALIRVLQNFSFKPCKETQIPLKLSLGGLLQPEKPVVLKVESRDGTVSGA

[15] = target: T2, Cytochrome P450 3A4; experiment: Time-dependent inhibition of CYP3A4 in human liver microsomes using testosterone in presence of NADPH by LC-MS/MS analysis; format: ADME
[16] = target: Voltage-gated inwardly rectifying potassium channel KCNH2 (Homo sapiens, UniProt Q12809); experiment: Inhibition of human ERG by automated patch-clamp assay
Sequence of Voltage-gated inwardly rectifying potassium channel KCNH2 (Q12809 whole entry): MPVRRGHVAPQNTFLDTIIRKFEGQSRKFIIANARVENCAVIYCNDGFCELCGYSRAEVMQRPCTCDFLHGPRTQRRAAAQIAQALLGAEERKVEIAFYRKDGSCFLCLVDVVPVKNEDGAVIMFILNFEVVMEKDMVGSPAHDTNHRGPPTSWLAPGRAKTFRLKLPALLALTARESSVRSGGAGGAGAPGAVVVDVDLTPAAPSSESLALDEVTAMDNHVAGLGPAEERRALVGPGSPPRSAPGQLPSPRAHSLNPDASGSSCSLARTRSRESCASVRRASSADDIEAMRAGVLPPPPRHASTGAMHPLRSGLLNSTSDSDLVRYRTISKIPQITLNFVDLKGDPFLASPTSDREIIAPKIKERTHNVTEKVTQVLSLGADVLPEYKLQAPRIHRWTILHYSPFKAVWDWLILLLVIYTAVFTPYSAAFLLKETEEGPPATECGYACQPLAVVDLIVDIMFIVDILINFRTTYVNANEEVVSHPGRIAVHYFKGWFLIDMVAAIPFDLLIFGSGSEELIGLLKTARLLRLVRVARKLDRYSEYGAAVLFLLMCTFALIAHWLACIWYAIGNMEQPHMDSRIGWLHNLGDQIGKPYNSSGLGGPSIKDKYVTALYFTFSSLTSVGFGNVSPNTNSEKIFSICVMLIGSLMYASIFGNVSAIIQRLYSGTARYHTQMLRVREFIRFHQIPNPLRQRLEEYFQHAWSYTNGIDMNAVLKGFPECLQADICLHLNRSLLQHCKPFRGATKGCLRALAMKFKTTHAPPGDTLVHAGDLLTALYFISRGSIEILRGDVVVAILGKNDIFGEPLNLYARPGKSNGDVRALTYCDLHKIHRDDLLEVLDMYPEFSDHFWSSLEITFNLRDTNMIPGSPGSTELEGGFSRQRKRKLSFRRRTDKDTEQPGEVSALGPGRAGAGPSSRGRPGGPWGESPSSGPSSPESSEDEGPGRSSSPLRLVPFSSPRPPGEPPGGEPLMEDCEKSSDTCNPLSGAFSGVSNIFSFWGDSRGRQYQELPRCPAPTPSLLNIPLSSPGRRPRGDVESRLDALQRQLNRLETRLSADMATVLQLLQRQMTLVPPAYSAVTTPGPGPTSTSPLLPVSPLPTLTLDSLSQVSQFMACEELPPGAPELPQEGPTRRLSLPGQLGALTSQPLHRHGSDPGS

[17] = Aqueous solubility of compound in simulated intestinal fluid at pH 7 by HPLC method; format: physicochemical
[18] = Aqueous solubility of compound in simulated gastric fluid at pH 2 by HPLC method; format: physicochemical
[19] = Lipophilicity, log D of compound at pH 7.4 by shake flask method; format: physicochemical; settings: buffer
[20] = Protein binding in rat plasma assessed as unbound fraction; format: ADME, cell-free
[21] = Protein binding in cynomolgus monkey plasma assessed as unbound fraction; format: ADME, cell-free, Macaca fascicularis
[22] = Protein binding in dog plasma assessed as unbound fraction; format: ADME, cell-free, Canis lupus familiaris
[23] = target: T1, Cytochrome P450 1A2; experiment: Induction of CYP1A2 in human hepatocytes up to 50 uM; format: ADME, cell-based, Hepatocyte
Procedure, shortened: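 Sandwich-cultured human hepatocytes exposed at concentrations up to 50 μM; induction of CYP1A2, 2B6 and 3A4 assessed.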

[24] = Stability in mouse plasma assessed as parent compound remaining after 6 hrs; format: ADME, cell-free; settings: read-out: Stabilty
Procedure, shortened: (§1)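 Compound incubated in plasma for 6 hours, then percentage of parent compound remaining determined.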

[25] = Stability in rat plasma assessed as parent compound remaining after 6 hrs; format: ADME, cell-free; settings: read-out: Stabilty; procedure, shortened: as §1
[26] = Drug metabolism in human liver microsomes assessed as oxidation at pyrazole moiety; format: ADME, Microsome
[27] = target: T3, Tyrosine-protein kinase BTK (Mus musculus, UniProt P35991); experiment: Inhibition of BTK in DBA1 mouse whole blood assessed as reduction in BTK phosphorylation; format: tissue-based
T3 sequence (P35991 whole entry): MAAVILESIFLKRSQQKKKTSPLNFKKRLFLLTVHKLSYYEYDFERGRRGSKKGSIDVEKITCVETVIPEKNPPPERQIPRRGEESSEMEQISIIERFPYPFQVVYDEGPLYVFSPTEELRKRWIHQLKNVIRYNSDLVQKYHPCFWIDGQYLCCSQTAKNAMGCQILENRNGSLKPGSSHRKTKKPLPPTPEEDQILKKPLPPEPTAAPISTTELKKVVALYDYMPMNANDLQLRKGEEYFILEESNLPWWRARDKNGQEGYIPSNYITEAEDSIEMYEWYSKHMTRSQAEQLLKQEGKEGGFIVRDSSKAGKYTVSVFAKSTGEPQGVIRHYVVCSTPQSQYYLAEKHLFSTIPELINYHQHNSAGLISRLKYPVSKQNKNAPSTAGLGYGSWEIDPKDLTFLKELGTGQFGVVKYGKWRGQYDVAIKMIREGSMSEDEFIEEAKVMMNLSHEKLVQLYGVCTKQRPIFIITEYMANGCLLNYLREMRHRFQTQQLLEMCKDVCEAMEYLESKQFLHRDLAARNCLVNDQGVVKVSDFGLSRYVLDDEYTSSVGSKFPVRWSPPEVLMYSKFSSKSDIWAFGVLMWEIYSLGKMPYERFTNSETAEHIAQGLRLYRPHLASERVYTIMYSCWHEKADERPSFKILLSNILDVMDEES

[28] = target: T3, Tyrosine-protein kinase BTK; experiment: In vivo inhibition of BTK in TI-2 antigen/ NP-Ficoll-induced DBA1 mouse immunized model assessed as reduction in BTK phosphorylation administered orally twice daily for 10 days measured post last dose; format: functional, organism-based
Procedure, shortened: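 Female DBA/1 mice, nine per arm, were immunized with 30 µg NP-Ficoll ip on day 0 and dosed PO twice daily for 10 days (1-50 mg/kg/dose) in 0.5% carboxymethylcellulose/0.1% Tween 80. On day 10, serum NP-specific IgM was measured by ELISA on NP-BSA plates (biotin anti-IgM, streptavidin-HRP, ABTS, 405 nm) and titer interpolated against a pooled positive serum standard, reported as reduction vs vehicle. Whole-blood pBTK was taken at pre-last dose and 1 and 4 h post final dose.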

[29] = Toxicity in Sprague-Dawley rat assessed as change in body weight measured up to 13 weeks; settings: in vivo, 2184 h
Procedure, shortened: (§2)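 GLP toxicity studies lasting up to 13 weeks, run in Sprague-Dawley rats and cynomolgus monkeys.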

[30] = Toxicity in Sprague-Dawley rat assessed as effect on food consumption measured up to 13 weeks; settings: in vivo, 2184 h; procedure, shortened: as §2
[31] = Toxicity in Sprague-Dawley rat assessed as effect on clinical pathology measured up to 13 weeks; settings: in vivo, 2184 h; procedure, shortened: as §2
[32] = Toxicity in Sprague-Dawley rat assessed as histopathological changes measured up to 13 weeks; settings: in vivo, 2184 h; procedure, shortened: as §2
[33] = Toxicity in cynomolgus monkey assessed as change in body weight measured up to 13 weeks; design: species or system Macaca fascicularis; settings: in vivo, 2184 h; procedure, shortened: as §2
[34] = Toxicity in cynomolgus monkey assessed as effect on food consumption measured up to 13 weeks; design: species or system Macaca fascicularis; settings: in vivo, 2184 h; procedure, shortened: as §2
[35] = Toxicity in cynomolgus monkey measured up to 13 weeks; design: species or system Macaca fascicularis; settings: in vivo; procedure, shortened: as §2
[36] = AUC (infinity) in Sprague-Dawley rat at 50 mg/kg; format: ADME, organism-based; design: time infinity, dose 50 mg/kg; settings: in vivo
Procedure, shortened: (§3)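 Sprague-Dawley rats and cynomolgus monkeys given compound daily in GLP toxicity studies lasting up to 13 weeks; daily AUCinf taken at the no-observed-adverse-effect dose level of each species.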

[37] = AUC (infinity) in cynomolgus monkey at 100 mg/kg; format: ADME, organism-based, Macaca fascicularis; design: time infinity, dose 100 mg/kg; settings: in vivo; procedure, shortened: as §3
[38] = Genotoxicity in Sprague-Dawley rat assessed as disruption of mitotic apparatus in bone marrow by micronucleus assay; format: toxicity
Procedure, shortened: (§4)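 In vivo micronucleus test in Sprague-Dawley rats; bone marrow scored for micronuclei, clastogenic activity and disruption of the mitotic apparatus.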

[39] = Genotoxicity in Sprague-Dawley rat assessed as micronuclei formation by micronucleus assay; format: toxicity; procedure, shortened: as §4

Work on `Cc1cc(-c2ccnc(Nc3cnn(C)c3)n2)ccc1CNC(=O)N1CC(OC(C)C)C1` yielded an ED50 [1] of 4.4 mg/kg, a CL [2] of 1% and a bioavailability [3] of 48%. For the same compound, the half-life [4] was 1.2 h, the CL [5] was 6% and the AUC [6] was 1.94 µg·h/mL. For the same compound, the clearance [7] was 11 mL/min/kg, the half-life [8] was 2.1 h and the bioavailability [9] was 32%. It also gave a clearance [10] of 11 mL/min/kg, a CL [11] of 26% and an IC50 [12] of over 25 µM. For the same compound, the IC50 [13] was over 25 µM, the IC50 [14] was over 25 µM and the Ki [15] was 50 µM. It also gave an IC50 [16] of over 50 µM, a solubility [17] of 1 µg/mL (≈ 2.3 µM) and a solubility [18] of over 100 µg/mL. For the same compound, the logD [19] was 2.92, the fraction unbound [20] was 0.0128 and the fraction unbound [21] was 0.0362. The fraction unbound [22] was 0.113, the Activity [23] was “Not Active” and the remaining at 6 h [24] was over 95%. The remaining at 6 h [25] was over 95%, the Drug metabolism [26] was “Metabolite_Detected” and the IC50 [27] was 0.17 µM. For the same compound, the IC50 [28] was 0.13 µM, the Activity [29] was “Non-Toxic” and the Activity [30] was “Non-Toxic”. For the same compound, the Activity [31] was “Non-Toxic”, the Activity [32] was “Non-Toxic” and the Activity [33] was “Non-Toxic”. The Activity [34] was “Non-Toxic”, the NOAEL at 2184 h [35] was 100 mg/kg/day and the AUC(0-inf) [36] was 376 µg·h/mL. For the same compound, the AUC(0-inf) [37] was 129 µg·h/mL, the Activity [38] was “Non-Toxic” and the Activity [39] was “Non-Toxic”.
